According to ChEMBL document CHEMBL1128464, “Synthesis and antiproliferative and antiviral activity of 2'-deoxy-2'-fluoroarabinofuranosyl analogs of the nucleoside antibiotics toyocamycin and sangivamycin” (J Med Chem, 1995):
pIC50: −log10 of the molar value. Where “and” joins values, the source holds several entries; their conditions need not be identical. Equal values may be shown once.

How the values were obtained:
Human betaherpesvirus 5 [1] = assay: antiviral activity in Human cytomegalovirus by plaque assay (HCMV); type: functional, organism-based
Human betaherpesvirus 5 [2] = assay: antiviral activity in Human cytomegalovirus by plaque assay given as yield; type: functional
Human alphaherpesvirus 1 [3] = assay: Antiviral activity in Herpes simplex virus-1 assayed by ELISA in quadruplicate wells; type: functional, organism-based
L1210 [4] = assay: Antiproliferative activity in L1210 Murine Leukemia in vitro expressed as Growth rate in the presence of compound; type: functional, Mus musculus; set-up: concentration or dose not given beside the values
KB = assay: cell growth inhibition was determined in KB cells in quadruplicate assays; type: functional, cell-based; conditions: Homo sapiens
Human alphaherpesvirus 2 = assay: Antiviral activity as 50% inhibitory concentration against HSV-2; type: functional, organism-based
How it was run: (§1)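 Plaque reduction in HFF monolayers; HSV-1 E-377, HSV-2 MS or VZV Ellen, 20–50 PFU, 1 h adsorption at 37 °C; serial 5-fold drug dilutions in agarose overlay (extra overlay days 3 and 6 for VZV); neutral red staining at 3 days (HSV) or 10 days (VZV); plaques counted; duplicate assays.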

CCRF-CEM [5] = assay: cytotoxicity in CEM-SS cells by [3H]Thd uptake; type: functional, cell-based; conditions: Homo sapiens
How it was run: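 [3H]dThd incorporation into acid-precipitable DNA of CEM-SS cells; IC50 from regression of % inhibition on log concentration; triplicate assays.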

Human alphaherpesvirus 1 [6] = assay: Antiviral activity as 50% inhibitory concentration against HSV-1; type: functional, organism-based; how it was run: as §1
HFF [7] = assay: Visual cytotoxicity scored on HFF cells at time of HCMV plaque enumeration; type: functional, cell-based; conditions: Homo sapiens
How it was run: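 Stationary HFF cells, uninfected cells in HCMV plaque assay plates scored by microscopic inspection at plaque enumeration (7–10 days); IC50.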

HFF [8] = assay: Cytotoxicity in human foreskin fibroblast (HFF) stationary by MTT assay; type: functional, cell-based
How it was run: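 MTT assay on stationary HFF cells; drug in half-log10 dilutions; incubated one to three population doublings in 5% CO2; viable cells read at 570 nm; % inhibition vs control; IC50 from regression; duplicate assays.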

CCRF-CEM [9] = assay: Visual cytotoxicity scored on CEM cells at time of RT assay; conditions: Homo sapiens
HFF [10] = assay: Cytotoxicity in human foreskin fibroblast (HFF) stationary cells as neutral red uptake; type: functional, cell-based
Human alphaherpesvirus 3 = assay: antiviral activity as 50% inhibitory concentration against VZV; type: functional, organism-based; how it was run: as §1
CCRF-CEM [11] = assay: cytotoxicity in CEM-SS cells by visual inspection; type: functional, cell-based; conditions: Homo sapiens
L1210 [12] = assay: antiproliferative activity in L1210 Murine Leukemia in vitro expressed as concentration required to decrease growth rate to 50% of control; type: functional, cell-based; conditions: Mus musculus
How it was run: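 L1210 cells in static suspension, Fischer's medium with 10% heat-inactivated horse serum; cell counts at 0, 48, 96 h over a concentration series; IC50 is the concentration lowering growth rate (treated doublings as % of control) to 50% of control.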

Row | Structure (SMILES) | pIC50 (Human betaherpesvirus 5 [1]) | IC90 (Human betaherpesvirus 5 [2]) [µM] | pIC50 (Human alphaherpesvirus 1 [3]) | Growth rate (L1210 [4]) [%] | pIC50 (KB) | pIC50 (Human alphaherpesvirus 2) | pIC50 (CCRF-CEM [5]) | pIC50 (Human alphaherpesvirus 1 [6]) | pIC50 (HFF [7]) | pIC50 (HFF [8]; Homo sapiens, HFF) | pIC50 (HFF [8]; hff) | pIC50 (CCRF-CEM [9]) | pIC50 (HFF [10]) | pIC50 (Human alphaherpesvirus 3) | pIC50 (CCRF-CEM [11]) | pIC50 (L1210 [12])
1 | NC(=O)c1cn([C@@H]2O[C@H](CO)[C@@H](O)[C@@H]2F)c2ncnc(N)c12 | 7.60 | 0.075 | 6.33 | 9 | 5.72 | 7.52 | 6.71 | 7.52 and 8.43 | 5.26 | 6.89 | 6.80 | 6.40 | 5.17 | 8.52 | 6.40 | 5.49
2 | Cc1cn([C@H]2C[C@H](N=[N+]=[N-])[C@@H](CO)O2)c(=O)[nH]c1=O [ZIDOVUDINE] |  |  |  |  |  |  |  |  | < 4.00 |  |  |  |  |  |  | 
3 | N#Cc1cn([C@@H]2O[C@H](CO)[C@@H](O)[C@@H]2F)c2ncnc(N)c12 | 6.00 | 1.1 | 5.19 | 11 | 5.06 |  |  |  | 5.17 |  |  | 4.48 |  |  |  | 4.41
4 | N#Cc1cn([C@H]2O[C@H](CO)[C@@H](O)[C@@H]2F)c2ncnc(N)c12 | 4.80 | 100 | 4.34 | 98 | < 4.00 |  |  |  | 4.00 |  |  | < 4.00 |  |  |  | 
5 | Nc1nc2c(ncn2COC(CO)CO)c(=O)[nH]1 [GANCICLOVIR] |  | 1.6 |  |  | < 4.00 |  |  |  | < 4.00 |  |  |  |  |  |  | 
6 | N#Cc1c(Br)n([C@H]2O[C@H](CO)[C@@H](O)[C@@H]2F)c2ncnc(N)c12 | 5.49 | > 100 | < 4.00 | 45 | < 3.82 |  |  |  | 4.26 |  |  | < 4.00 |  |  |  | 4.05
7 | NC(=S)c1cn([C@@H]2O[C@H](CO)[C@@H](O)[C@@H]2F)c2ncnc(N)c12 | 6.66 | 1.5 | 5.06 | 5 | 5.52 |  |  |  | 5.51 |  |  | 5.70 |  |  |  | 5.30
8 | N#Cc1c(Br)n([C@@H]2O[C@H](CO)[C@@H](O)[C@@H]2F)c2ncnc(N)c12 | 4.92 | 7 | < 4.00 | 21 | 3.84 |  |  |  | 4.68 |  |  | 4.48 |  |  |  | 4.18
